From PubChem BioAssay
ARNT TACC3 PPI: disruptors of human ARNT/TACC3 interaction; AlphaScreen His-ARNT PAS-B/GST-TACC3 binding, luminescence; TACC3 fragment carries E629A point mutation; inhibition, % at 9.99 µM; hit rate 0.66% among 390,000; AID 623870;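 active = mean inhibition of replicates at least 50% and at least half of replicates each reaching 50%; inconclusive = half or more replicates reach 50% but mean below 50%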;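 also: 0% = complete ARNT plus TACC3 wells and 100% = ARNT alone without TACC3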
SR-BI DiI-HDL act: activators of SR-BI mediated HDL lipid uptake. CHO ldlA[mSR-BI] cells, DiI-HDL uptake fluorescence, 3 h; 100 = double the neutral-control signal. activation, % at 12.5 µM. hit rate 0.096% among 320,000;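 active = mean replicate activation of at least 60% and every replicate at or above 60%; inconclusive = mean or all-replicate condition met, but not both; inactive = mean below 60% and not all replicates reaching 60%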;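 also: 0% = median plate neutral-control signal and 100% = twice that signal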
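Test system: SR-BI-overexpressing, LDLR-lacking CHO cells. Measured by: DiI fluorescence, bottom read. Medium: Ham's F12 with 0.5% BSA, HEPES 25 mM, pH 7.4. Timing: 3 h uptake period with compound, 37 °C.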
Xi reactivation: reactivates the inactive X chromosome in mouse fibroblasts; hit rate 0.055% among 360,000; activation, % at 7.58 µM; AID 743238; XiGFP mouse fibroblasts, % GFP-positive cells imaging, 3 d; cells co-treated with 5-aza-dC sensitizer; scaled so ellipticine positive control = 100%;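 active = mean normalized replicate activation at least 10% and every replicate at or above 10%; inconclusive = only one of the two criteria met; inactive = mean below 10% and not all replicates reach 10%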;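 also: 0% = median of on-plate neutral control wells and 100% = ellipticine 6 µM median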
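System: 68-5-11 XiGFP fibroblast line | Buffer or medium: DMEM containing 5-aza-dC | Compound: Single point | Times: Compounds 3 days, fix/stain 15 min at room temperature | Benchmarks: Positive control ellipticine, 6 µM final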
SR-BI DiI inh: blocks mouse SR-BI lipid uptake from DiI-HDL | Q61009 | ldlA[mSR-BI] CHO cells, DiI-HDL uptake fluorescence, 3 h | inhibition, % at 12.5 µM | hit rate 0.96% among 320,000 | AID 488896;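 active = mean replicate inhibition of at least 70% and a set share of replicates each scoring 70 or more; inconclusive = meets just one of the two criteria; inactive = fails both criteria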;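 also: 0% = median of neutral control wells and 100% = median of positive control wells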
Target sequence (Q61009 whole entry, looked up): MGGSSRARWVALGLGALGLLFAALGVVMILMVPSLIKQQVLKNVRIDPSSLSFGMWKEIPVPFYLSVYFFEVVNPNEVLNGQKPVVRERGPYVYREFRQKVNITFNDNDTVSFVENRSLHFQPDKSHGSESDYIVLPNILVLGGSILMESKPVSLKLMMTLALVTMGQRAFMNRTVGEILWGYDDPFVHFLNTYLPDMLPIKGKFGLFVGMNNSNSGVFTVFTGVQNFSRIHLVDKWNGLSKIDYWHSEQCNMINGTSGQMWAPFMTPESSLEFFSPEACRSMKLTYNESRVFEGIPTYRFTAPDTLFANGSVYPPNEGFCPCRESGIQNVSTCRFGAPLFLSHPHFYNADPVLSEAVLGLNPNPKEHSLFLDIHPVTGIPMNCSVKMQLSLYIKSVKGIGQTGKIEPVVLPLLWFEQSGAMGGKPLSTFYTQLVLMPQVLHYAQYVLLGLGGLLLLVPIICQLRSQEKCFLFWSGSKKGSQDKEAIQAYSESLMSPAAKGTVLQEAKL
sPLA2-III inh: Blocks human group III sPLA2 activity; AID 743126; QFRET BODIPY PC-A2 liposome hydrolysis, fluorescence; hit rate 0.56% among 370,000; inhibition, % at 12.2 µM;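 active = inhibition above mean plus 3 SD of compounds lying within the high and low control bounds, cut at about 19% in these data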;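 also: 0% = median of test compound wells and 100% = no enzyme DMSO wells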
NSD2 HMT inh: inhibitors of human histone methyltransferase NSD2 | O96028 | hit rate 0.54% among 310,000 | NSD2 peptide methylation, AlphaScreen, 120 min | inhibition, % at 12.5 µM; in the data active = inhibition above about 50%
ARNT Alpha ctr-1: interferes with AlphaScreen signal, flagging false ARNT-TACC3 hits; AC50, µM (top dose mostly 68 µM), for the others: at the highest dose activity change, negative = signal decrease; AID 651705; shares compounds with ARNT TACC3 PPI; hit rate 50% among 1,200; His-ARNT PASB-GST AlphaScreen artifact counter-screen, luminescence;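 active = every separate test run was called active for a drop in luminescence, with AC50 within twice the top valid dose, actives reach about 71 µM in these data; inconclusive = the separate test runs disagree in their calls; inactive = all runs inactive, including signal change in the wrong direction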
ARNT Alpha ctr-2: counter-screen for ARNT-TACC3 inhibitors: AlphaScreen artifacts; shares compounds with ARNT TACC3 PPI; Dual-tagged His-ARNT PASB-GST AlphaScreen artifact counter-screen; AC50, µM; hit rate 70% among 45; AID 720564;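 active = luminescence drop, with half-maximal potency fitted within twice the sample's top valid dose, cut at about 70 µM in these data; inactive = the rest, including signal moving the wrong way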
An asterisk follows results filed as active; i = inactive; ? = inconclusive; / = no result given; [ ] = dose if it differs, or a comment. Only some compounds are listed: those with a hit (about 2% of all), similar ones and a draw of the others.

SMILES	ARNT TACC3 PPI	SR-BI DiI-HDL act	Xi reactivation	SR-BI DiI inh	sPLA2-III inh	NSD2 HMT inh	ARNT Alpha ctr-1	others
Cn1c(=O)c2cc(NC(=O)CCc3ccc(O)cc3)ccc2n1Cc1cccc(C(F)(F)F)c1	/	/	0	/	-11	-5	/
O=C(NC[C@@H]1[C@H](c2ccccc2)[C@H](CO)N1Cc1ccccn1)C1CCCC1	53*	/	0	/	/	/	-25%[42 µM]
CCOC(=O)C1=C(CN2CCCCCC2)NC(=O)NC1c1ccc2c(c1)OCO2 (configuration not stated)	6	-58	0	58	8	4	/
CCOP(=O)(OCC)C(NC(=O)Nc1ccc(Cl)cc1)C(=O)N(CC)CC (configuration not stated)	/	?	0	-84	-3	-3	/
O=C(N[C@H]1CC[C@H](CCn2cc(-c3ccccn3)nn2)O[C@H]1CO)c1ccncc1	66*	/	1	/	/	/	39µM*
COc1ccc(OC)c(C(O)c2nc3ccccc3n2C(C)C)c1 (configuration not stated)	26	-5	/	5	-4	1	/
COc1cccc(/C=N/NC(=O)CNC(=O)c2ccncc2)c1O	56*	9	0	-9	-1	0	-12%
Cc1ncc(C(=O)Nc2ccccc2)[nH]1	-7	19	0	-19	-1	0	/
CC1OC(CC(=O)O)CC2=C1C(=O)c1c(O)cccc1C2=O (configuration not stated)	33*	12	4	-12	8	95*	-17%
COc1ccc(CNc2nc(-c3ccccn3)nnc2-c2ccccc2)cc1	/	/	/	/	/	/	1.7µM*
CC(C)NC(=O)N(C)C[C@H]1Oc2ccc(NC(=O)Cc3ccccc3)cc2CC(=O)N([C@@H](C)CO)C[C@H]1C	-10	/	0	/	/	/	/
O=C(c1ccccn1)N1C[C@H]2[C@@H](c3ccccc31)[C@H](CO)N2C(=O)C1CCCC1	14	/	0	/	/	/	/
O=C(CSc1ccc(-c2ccccn2)nn1)N1CCCc2ccccc21	59*	/	0	/	0	4	30µM*
Cc1ccc2ccc3cccnc3c2n1	74*	12	0	-12	8	3	51µM*
COc1ccc(Br)cc1CNc1ccc(O)cc1	14*	/	/	/	-8	-1	53µM*
CCC(=O)N1CC2(C1)[C@H](c1ccccc1)[C@H](CO)N2Cc1ccccc1OC	/	/	0	/	/	/	/
CCCCNC(=O)C1c2ccccc2OCC(=O)N1C1CC1 (configuration not stated)	/	/	0	/	-4	/	/
Cc1ccc(NCCN(C)C)c2c(=O)c3cc(O)ccc3sc12	27	-16	0	16	-5	-1	/
COc1ccc(N=C2SCC(c3ccc([N+](=O)[O-])cc3)=NN2CCO)cc1	7	-5	0	5	-1	8	/
CN1CCN(c2nc(-c3ccccn3)nnc2-c2ccccc2)CC1	/	/	/	/	/	/	0.55µM*
COc1ccc2nc3oc(C(=O)NCc4cccs4)cc3cc2c1	-6	10	/	-10	9	-5	/
COc1ccccc1Nc1cc2cc(Br)ccc2c(=O)[nH]1	55*	-27	0	27	-10	/	-26%
NS(=O)(=O)c1ccc(Nc2nc(-c3cccc([N+](=O)[O-])c3)cs2)cc1	/	-64	0	64	-33	0	/
C/C=C/c1ccc([C@H]2[C@@H](CO)N(Cc3ccccn3)[C@H]2CNC(=O)CC)cc1	41*	/	0	/	/	/	-23%[42 µM]
OCC1CCN(Cc2ccc(O)c3ncccc23)CC1	/	/	/	/	/	/	0.41µM*
